RGS4 block: human RGS4 inhibition. HEK293 M3R/RGS4 inducible, Fluo-4 calcium flux; hits give high values; triggered by carbachol at its EC20. B-score at 10 µM. 310,000 tested, 0.45% active. AID 463165;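 active means B-score, a plate-corrected calcium signal, over three deviations above library mean, with baseline fluorescence within five deviations of library mean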;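 further: RGS4 expression induced by doxycycline in cells with stable M3 receptor; B-score is computed from the integrated fluorescence ratio over baseline after carbachol; higher B-score means a larger calcium signal and so more RGS4 inhibition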
Target sequence (P49798 whole entry, looked up): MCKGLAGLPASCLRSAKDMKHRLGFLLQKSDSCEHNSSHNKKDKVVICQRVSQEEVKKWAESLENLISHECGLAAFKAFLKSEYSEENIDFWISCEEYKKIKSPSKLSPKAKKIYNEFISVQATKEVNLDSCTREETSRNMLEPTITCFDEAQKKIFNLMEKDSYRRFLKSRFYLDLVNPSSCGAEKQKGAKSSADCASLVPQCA
MrgX1 agonist: human MrgX1 receptor agonism, primary screen. B-score at 10 µM. Q96LB2. MrgX1-HEK293 cells, Fluo-4 calcium fluorescence, agonist mode; hits give high values. 310,000 tested, 0.44% active;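 active means calcium response B-score plate-corrected fluorescence ratio at least 3 library SD, with starting fluorescence B-score inside 5 SD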
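Test system: Stable human MrgX1 HEK293 cell line | Schedule: Overnight plating before 1 h dye loading | Read-out basis: Baseline-normalised fluorescence change ratio, B-scored | Detection: Kinetic calcium dye fluorescence, Fluo-4 NW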
MrgX1 PAM: human MrgX1 positive allosteric modulation, primary screen; AID 588675; Q96LB2; MrgX1-HEK293, Fluo-4 calcium flux, FDSS; hits give high values; 310,000 tested, 0.63% active; B-score at 10 µM;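 active means plate-corrected calcium response at least 3 library SD above typical, normal starting fluorescence, not activating the receptor alone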;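 further: compound read alongside a low EC10 to EC30 dose of BAM8-22 agonist; peak minus trough fluorescence over baseline measured at the second addition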
MrgX1 antag: human MrgX1 receptor antagonism, primary screen; AID 588676; MRGX1-HEK293 calcium flux, Fluo-4, BAM8-22 antagonism; hits give low values; 310,000 tested, 1.3% active; B-score at 10 µM;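 active means calcium-response B-score plate-corrected more than 3 library SD below zero, starting fluorescence within 5 deviations, no agonist response on first addition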;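 further: peak minus trough fluorescence over baseline after final BAM8-22 challenge near maximal dose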
RGS4 pot: potentiators or activators of RGS4 | HEK293 M3R/inducible RGS4, carbachol calcium flux Fluo4; hits give low values | B-score at 10 µM | 310,000 tested, 0.92% active | AID 463111;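 active means B-score of the integrated calcium signal more than 4 SD below the library mean, with starting fluorescence not abnormally high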;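 further: negative B-score means reduced calcium response which marks RGS4 activation or potentiation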
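Also added: carbachol at ECmax as muscarinic agonist stimulus; Assay system: HEK293 cells with stable M3R and inducible RGS4; Timing: overnight RGS4 induction, 30 min dye load 37 °C, 20 min compound RT; Measured by: Fluo4-AM (2 µM) calcium-flux fluorescence, kinetic read.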
RGS4 activ val: RGS4 activation, validation assay; inhibition, % at 10 µM; 1,100 tested, 89% active; shares compounds with RGS4 pot; AID 602282; HEK293 M3R/RGS4 inducible, carbachol calcium flux Fluo4;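 active means inhibition above 3 SD of the buffer control wells, cut at about 41% in these data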;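 further: signal is the integrated peak-minus-minimum Fluo4 fluorescence over baseline ratio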
M3R Ca counter: counter-screen for RGS4 activators: effect in non-induced cells; HEK293 M3R non-induced RGS4, Fluo4 calcium flux; after carbachol challenge at its EC90; inhibition, % at 10 µM; 1,100 tested, 82% active; shares compounds with RGS4 pot; AID 602283;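 active means inhibition exceeding 3 SD of buffer-only control wells, cut at about 26% in these data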;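 further: percent drop in integrated peak-minus-baseline over baseline Fluo4 ratio after carbachol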
Active calls of the source: *; i = inactive; / = no result shown. Most compounds without a hit are left out; they make up all but 3.5% or so of the library.

SMILES | RGS4 block | MrgX1 agonist | MrgX1 PAM | MrgX1 antag | RGS4 pot | RGS4 activ val | M3R Ca counter
COC(=O)c1ccccc1NC(=O)c1ccc(COc2cc(C)cc(C)c2)o1 | i | i | i | i | -8.11* | 46.0* | 0.0
CCOc1ccc(Cc2n[nH]c(=S)n2Cc2ccccc2)cc1 | i | i | i | i | -8.8* | 61.0* | 83.8*
COc1cccc(C2SCC(=O)N2c2ccc(C)cc2)c1OC (centres undefined) | i | i | i | i | -8.89* | 92.0* | 85.8*
COc1ccc(Br)cc1C(=O)NC(=S)Nc1ccc(CN2CCOCC2)cc1 | i | i | i | i | -9.75* | 92.0* | 87.3*
O=c1c2c(c(-c3ccccc3)nn1Cc1ccccc1)CCCC2 | i | i | i | i | i | / | /
O=C(NCC1CCN(c2ccc(S(=O)(=O)N3CCOCC3)cc2)CC1)c1cccc(Cl)c1 | i | i | i | i | -8.05* | 90.0* | 92.3*
O=C(Oc1ccc(OC(=O)N2CCCCC2)cc1)c1ccccc1 | i | i | i | i | -10.5* | 61.5* | 83.8*
Cc1cccc(OCC(=O)N2CCN(c3nnc(-c4ccccc4)c4ccccc34)CC2)c1 | i | i | i | i | -8.02* | 77.5* | 29.8*
CCOC(=O)c1sc2nc(C)nc(NCc3ccc(Cl)cc3)c2c1C | i | i | i | i | -7.78* | 90.5* | 42.3*
CC(C)Nc1nc(NC(C)C)nc(N(C#N)CCOc2ccc(Cl)cc2Cl)n1 | i | i | i | i | -7.76* | 63.0* | 83.8*
CC1=C(c2ccccc2)SC2=NCCN21 | i | i | i | i | -9.67* | 75.0* | 31.3*
CN1CCN(c2nc(-c3cccs3)cc(C(F)(F)F)n2)CC1 | i | i | i | i | -8.7* | 92.0* | 37.8*
CCCc1ncc(C(O)(c2ccccc2)c2ccc(C)cc2)n1C (centres undefined) | i | i | i | i | -7.9* | 92.5* | 62.8*
Fc1ccc(Br)cc1C1C=C(c2ccc(Br)cc2)Nc2ncnn21 (centres undefined) | i | i | i | i | i | / | /
Cc1ccc(NC(=O)c2cnc(N3CCN(c4ccccn4)CC3)c3ccccc23)c(Br)c1 | i | i | i | i | -11.1* | 91.0* | 75.8*
COc1ccc(C(=O)N/N=C/c2ccc3cccc(OCc4ccccc4)c3n2)cc1 | i | i | i | i | -11.4* | 91.0* | 47.3*
CC(=O)Nn1c(COc2ccccc2C)nc2ccccc2c1=O | i | i | i | i | i | / | /
Nn1cc(-c2ccccc2)nc1SCC(=O)N1CCN(S(=O)(=O)c2ccc3ccccc3c2)CC1 | i | i | i | i | i | / | /
CCOC(=O)C1CCN(C(=O)Nc2ccc3snnc3c2)CC1 | i | i | i | i | i | / | /
CCOC(=O)N1CCN(C(=S)NC(=O)C23CC4CC(CC(C4)C2)C3)CC1 | i | i | i | i | i | / | /
CC(=O)Nc1ccc(CN2CCN(C3CCCC3)C(CCO)C2)cc1 (centres undefined) | i | i | i | i | -8.01* | 88.0* | 51.8*
COc1ccc(-c2c(-c3ccc(O)cc3O)n[nH]c2C)cc1OC | i | i | i | i | i | / | /
CCc1ccc(NC(=O)c2nc(S(=O)(=O)Cc3ccccc3)ncc2Cl)cc1 | i | i | i | i | i | / | /
COCCOC(=O)c1c(C)oc2ccc(OC(=O)c3c(OC)cccc3OC)cc12 | i | i | i | i | -7.68* | 93.0* | 57.3*
